Fibroblast inh – antiproliferative effect on LL 47 fibroblasts – human, LL 47 cells, CellTiter-Glo luminescence, primary screen | LL 47 human lung fibroblast viability, ATP luminescence; active compounds read low | actives 1.1% (n = 85,000) | viability, % at 10 µM;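 active means viability at or below 50% in the single dose screen; inactive means viability above 50%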;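 further: compound exposure lasted 72 h before the ATP readout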
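Test system: LL 47 human lung fibroblasts; Quantity: 1,150 cells/well; Buffer or medium: IMEM plus 15% FBS; Dosing: tenfold compound dosing solution, DMSO at 0.1%; Timing: overnight cell rest, 72 h compound treatment at 37 °C; Detection: ATP-based CellTiter-Glo luminescent readout; Read-out basis: viability percentage against median untreated-cell control; Controls: cell-only wells, no compound.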
H69AR inhibit – proliferation blockers of H69AR lung cancer cells, primary screen, cell-based, human, 86K library; H69AR lung tumor viability, ATP luminescence, 72 h; active compounds read low; viability, % at 10 µM; actives 6% (n = 85,000);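 active means viability at or below 40%; inactive means viability above 40%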;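 further: multidrug resistant small cell line overexpressing MRP-1 efflux transporter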
HUVEC inhibit – inhibitors of HUVEC proliferation, primary screen, cell-based, 384-well | CellTiter-Glo luminescence, 72 h; active compounds read low | viability, % at 10 µM (by protocol) | actives 1.1% (n = 86,000) | AID 648, 2007;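 active means viability at or below 30%; inactive means viability above 30%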
HCT116 PTEN-null – growth suppression of PTEN-null HCT116, primary screen, cell-based, CellTiter-Glo; actives 1.2% (n = 140,000); AID 827, 2007; viability, % at 10 µM; HCT116 PTEN-null viability, 60 h; active compounds read low;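 active means viability at or below a set limit, 4 SD under the median of all tested compounds, cut at about 3.7% in these data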;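 further: PTEN knockout HCT116 line with beta catenin targeted HCT116 as companion control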
HCT116 bCat-KO – primary screen for growth suppressors in beta-catenin knockout HCT116 cells (colon tumor, human); actives 1.5% (n = 140,000); viability, % at 10 µM; HCT116 beta-catenin knockout viability, CellTiter-Glo, 60 h; active compounds read low;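 active means viability at or under a set limit, the compound median less 4 SD, cut at about 6% in these data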
Large screens that a line does not name were inactive. This is one part of a sample in which hits are shown more often than they occur.

O=c1[nH]c(=O)n(C2CCCCCC2)c(O)c1C=NC1CCN(Cc2ccccc2)CC1	H69AR inhibit 35
COc1ccc(C2NCc3ccccc3-n3cccc32)cc1 (configuration not stated)	none
CC12CCC3C(CC=C4CC(O)CCC43C)C1C/C(=C\c1ccccc1F)C2=O (configuration not stated)	none (no result: Fibroblast inh, H69AR inhibit, HUVEC inhibit)
O=C(Nc1ccc(Cl)cc1)Nc1nccs1	H69AR inhibit 29
CCCCc1nc(N2CCNCC2)c(C#N)c2c1CSC(C)(C)C2	HCT116 PTEN-null 1.9, HCT116 bCat-KO 1.7 (no result: Fibroblast inh, H69AR inhibit, HUVEC inhibit)
CN1CCC(O)(c2ccccc2)C(C(=O)c2ccccc2)C1 (configuration not stated)	HCT116 bCat-KO 5.3
CCN1/C(=C\C=C\C2=[N+](CC)c3ccccc3C2(C)C)C(C)(C)c2ccccc21	Fibroblast inh 8.7, H69AR inhibit 0.2, HUVEC inhibit 22, HCT116 PTEN-null 1.1, HCT116 bCat-KO 1.1
CCCNC(=O)N1C2CCC1CC(O)(c1cccnc1)C2 (configuration not stated)	none
Cn1c(O)c(C=NCc2cccs2)c(=O)n(C)c1=O	none (no result: HCT116 PTEN-null)
O=C(c1ccc2nc(-c3ccco3)c(-c3ccco3)nc2c1)N1CCC2(CC1)OCCO2	none
CCCCn1c(O)c(C(CC)=NCc2cccnc2)c(=O)[nH]c1=O	none
Cc1ccc(NC(=O)CN2C(=O)CN=C(c3ccccc3)c3cc(Cl)ccc32)cc1	H69AR inhibit 25
CCCCn1c(=O)c(C(=O)Nc2nc3ccccc3[nH]2)c(O)c2ccccc21	H69AR inhibit 8.5 (no result: HCT116 PTEN-null, HCT116 bCat-KO)
CCOC(=O)c1nc2ccccc2c(=O)n1-c1ccc(C)cc1	none (no result: Fibroblast inh, H69AR inhibit, HUVEC inhibit)
N=C1c2ccccc2CN1NC(=O)c1ccc(F)cc1	none (no result: Fibroblast inh, H69AR inhibit, HUVEC inhibit)
C[C@@H]1O[C@@H](O[C@H]2C[C@@H](O)[C@]3(CO)[C@H]4[C@H](O)C[C@]5(C)[C@@H](C6COC(=O)C6)CC[C@]5(O)[C@@H]4CC[C@]3(O)C2)[C@H](O)[C@H](O)[C@H]1O (some centres not stated)	HCT116 bCat-KO 4.6 (no result: Fibroblast inh, H69AR inhibit, HUVEC inhibit)
CC(C)CCn1c(=O)c(C(=O)Nc2ccccc2S(N)(=O)=O)c(O)c2ccccc21	H69AR inhibit 7.4
Cc1ccc(N(C)C(=O)Oc2ccc(C(=O)c3ccc(Cl)cc3)cc2)cc1	none (no result: Fibroblast inh, H69AR inhibit, HUVEC inhibit)
COc1cc(/C=C/[N+](=O)[O-])ccc1O	HCT116 PTEN-null 3.3, HCT116 bCat-KO 4.0 (no result: Fibroblast inh, H69AR inhibit, HUVEC inhibit)
CCOC(=O)c1c(-n2c(C)cc(C=C3C(=O)NC(=S)NC3=O)c2C)sc2c1CCCC2	HCT116 bCat-KO 3.8 (no result: Fibroblast inh, H69AR inhibit, HUVEC inhibit)
O=C1CN=C(c2cccs2)c2c(sc3c2CCCC3)N1	H69AR inhibit 21
COc1ccc(-c2nc3ccccc3c(=O)n2-c2cccnc2)cc1	none (no result: Fibroblast inh, H69AR inhibit, HUVEC inhibit)
O=C(CCCN1CCC2(CC1)C(=O)NCN2c1ccccc1)c1ccc(F)cc1	none
CN1CCC(N(C)c2nc(-c3ccccc3)nc3ccccc23)CC1	H69AR inhibit 27
COc1cc(/C=C2/C(=O)NC(=O)N(c3ccccc3)C2=O)ccc1O	none (no result: Fibroblast inh, H69AR inhibit, HUVEC inhibit)
CCOC(=O)c1c(C)n(Cc2ccccc2)c2ccc(OCC(O)Cn3nc(C)cc3C)cc12 (configuration not stated)	H69AR inhibit 12
CCn1nc(-c2cccs2)nc2c(=O)n(C)c(=O)nc1-2	none (no result: Fibroblast inh, H69AR inhibit, HUVEC inhibit)
CCC(C#N)(CC)P(=S)(c1ccccc1)c1ccccc1	none (no result: Fibroblast inh, H69AR inhibit, HUVEC inhibit)
CCCCn1c(=O)c(C(=O)Nc2cnccn2)c(O)c2ccccc21	Fibroblast inh 48, H69AR inhibit 14
CCCOc1ccccc1C1SCC(=O)Nc2c1c(=O)[nH]n2C(C)CCC (configuration not stated)	none
N#Cc1cc2c(nc1SCC(=O)Nc1cc(Cl)ccc1Cl)C1CCN2CC1	Fibroblast inh 7.1, H69AR inhibit 1.8, HUVEC inhibit 5.5, HCT116 PTEN-null 0.7, HCT116 bCat-KO 1.1
CC(=Nc1ccc2c(c1)CCC2)c1c(O)n(C2CCCCC2)c(=O)[nH]c1=O	Fibroblast inh 37
Cc1nn(C)cc1/C=C1/CC2C3CC=C4CC(O)CCC4(C)C3CCC2(C)C1=O (configuration not stated)	H69AR inhibit 9.0 (no result: HCT116 PTEN-null, HCT116 bCat-KO)
Cc1nn(C2CCOC(C)(C)C2)c2c1C(c1ccc(OC(C)C)cc1)SCC(=O)N2 (configuration not stated)	none
